From PubChem BioAssay
Activity calls are given as the source filed them.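 How the source made its calls, unless noted: active means viability at or below 30% in both replicate assays; inconclusive means viability at or below 30% in just one of the two assays; inactive means the rest.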

Experiments:
[1] = reducers of endogenous Her2 protein level, primary screen, SKBR3 breast tumor cells, AlphaScreen, ATP viability (AID 461;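 active means Her2 level under about 52% in both replicate screens, with viability over 70% of control, limit read from the data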;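 on Her2 level: lower value means less Her2 protein in the cells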;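 on viability: percent of carrier control wells set as 100% viability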); details: 18-24 h, measured here: SKBR3 viability, ATP luminescence, at 10 µM
[2] = target: Receptor tyrosine-protein kinase erbB-2 (Homo sapiens) (UniProt P04626); assay: as above; details: 18-24 h, at 10 µM, stronger effect = lower value
Chain of Receptor tyrosine-protein kinase erbB-2 (Homo sapiens) (P04626 whole entry, looked up): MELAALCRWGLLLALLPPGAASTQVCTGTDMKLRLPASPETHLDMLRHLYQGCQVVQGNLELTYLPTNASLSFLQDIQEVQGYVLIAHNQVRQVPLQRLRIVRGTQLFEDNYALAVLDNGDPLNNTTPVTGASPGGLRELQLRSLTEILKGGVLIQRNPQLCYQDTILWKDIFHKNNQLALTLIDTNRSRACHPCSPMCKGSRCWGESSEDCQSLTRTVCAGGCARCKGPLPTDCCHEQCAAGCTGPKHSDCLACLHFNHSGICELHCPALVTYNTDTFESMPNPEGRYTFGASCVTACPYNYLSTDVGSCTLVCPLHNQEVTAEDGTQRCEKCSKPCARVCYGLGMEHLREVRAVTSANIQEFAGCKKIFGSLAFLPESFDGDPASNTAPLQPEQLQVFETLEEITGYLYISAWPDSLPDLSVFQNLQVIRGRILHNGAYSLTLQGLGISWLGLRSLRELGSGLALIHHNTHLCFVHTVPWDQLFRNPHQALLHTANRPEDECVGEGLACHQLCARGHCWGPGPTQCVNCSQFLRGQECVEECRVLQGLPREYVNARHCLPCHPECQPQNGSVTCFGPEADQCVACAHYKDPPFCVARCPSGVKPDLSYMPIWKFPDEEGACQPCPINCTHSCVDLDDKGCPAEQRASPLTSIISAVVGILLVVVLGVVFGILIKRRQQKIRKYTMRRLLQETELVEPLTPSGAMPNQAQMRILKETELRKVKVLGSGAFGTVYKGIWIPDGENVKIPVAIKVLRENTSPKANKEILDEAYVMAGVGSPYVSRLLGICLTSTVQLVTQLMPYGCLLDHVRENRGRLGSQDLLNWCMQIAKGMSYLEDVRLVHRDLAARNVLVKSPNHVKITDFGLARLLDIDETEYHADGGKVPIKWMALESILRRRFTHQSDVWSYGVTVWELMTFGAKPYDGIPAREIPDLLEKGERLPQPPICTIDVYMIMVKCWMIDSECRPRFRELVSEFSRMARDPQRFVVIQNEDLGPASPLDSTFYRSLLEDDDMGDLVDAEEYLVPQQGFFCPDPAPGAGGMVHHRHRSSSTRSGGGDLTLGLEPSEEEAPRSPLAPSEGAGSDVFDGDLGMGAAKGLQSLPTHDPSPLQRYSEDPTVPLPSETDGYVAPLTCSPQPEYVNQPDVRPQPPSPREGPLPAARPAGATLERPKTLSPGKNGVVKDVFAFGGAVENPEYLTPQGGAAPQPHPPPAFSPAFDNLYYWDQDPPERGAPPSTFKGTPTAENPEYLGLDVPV

[3] = SK-BR-3 cell growth inhibitors, pilot screen, 24 h, human (AID 572;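 active means viability at or below 10% of carrier control in both of two separate runs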;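 further: compound exposure lasted between 18 and 24 h rather than exactly 24 h; 100% = carrier-treated control wells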); details: SK-BR-3 viability, CellTiter-Glo luminescence, at 10 µM, stronger effect = lower value
[4] = HUVEC growth inhibition – cell-based, human, primary screen (AID 575); details: HUVEC proliferation, CellTiter-Glo luminescence, 72 h; at 10 µM; stronger effect = lower value;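 further: 100% = median of untreated cell wells with 0.1% DMSO on each plate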
Procedure, shortened: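 Test system: primary human umbilical vein endothelial cells; medium: endothelial basal medium with 2% FBS plus growth supplements; dosing: 10 µM compound only; times: 72 h treatment at 37 °C; signal: CTG luminescence; read-out: % viability relative to median vehicle-well signal on each plate; control set: vehicle and MePR control wells; plate: 384-well, collagen-coated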

[5] = growth inhibitors of H69AR lung tumor, primary screen, human, duplicate replicates (AID 580;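 active means viability at or under a set limit in both replicates, limit being median viability minus 3 SD, cut at about 48% in these data, passing the limit was not always enough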;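 further: 100% = mean luminescence of untreated wells and 0% = no signal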); details: H69AR lung tumor cells viability, ATP luminescence, 72 h; at 10 µM; stronger effect = lower value
[6] = reversal of MRP1-mediated doxorubicin resistance, pilot screen, H69AR cells, doxorubicin co-treatment (AID 601;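 active means viability loss from added drug above about 55%, and viability with drug at most 40%, in both replicates, limit read from the data, passing the limit was not always enough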); details: CellTiter-Glo, 72 h, at 10 µM; for differential viability (reversal): stronger effect = higher value
[7] = 384-well plate pilot, post-Golgi transport modulator project, inhibition of yeast transport mutant growth (AID 636; in the data active means inhibition above about 31%); details: absorbance 615 nm, about 18 h, stronger effect = higher value
[8] = growth suppression of yeast trafficking mutant, preliminary HTS, modulators of trafficking downstream of Golgi apparatus project, 1536-format plate, OD 615 nm (AID 637; in the data active means inhibition above about 30%); details: yeast transport mutant growth, absorbance 615 nm, 18 h; stronger effect = higher value
[9] = H69AR cells + 2 uM doxorubicin, measured here: viability with 2 uM doxorubicin, stronger effect = lower value
[10] = H69AR cells, compound alone cytotoxicity

SMILES	viability [1] [%]	Her2 level [2]	viability [3]	viability [4]	viability [5]	differential viability (reversal) ([6]; H69AR cells + 2 uM doxorubicin)	viability [6, 9] [%]	viability [6, 10] [%]	inhibition [7]	inhibition [8]
O=C1NC(c2cccs2)Nc2ccccc21 (stereo not given)	107	86.5% (inactive)	107% (inactive)	111% (inactive)	86.7% (inactive)	-4.77% (inactive)	91.4	86.7	-8.03% (inactive)	-9.52% (inactive)
CCCC(c1nnnn1Cc1ccc(OC)cc1)N1CCN(c2ccccc2OC)CC1 (stereo not given)	103	112% (inactive)	103% (inactive)	92.4% (inactive)	90% (inactive)	-5.73% (inactive)	95.7	90	-2.47% (inactive)	-2.3% (inactive)
Cc1ccc2c(c1)CCCN2C(=O)Nc1ccc2c(c1)OCO2	95.5	79% (inactive)	95.5% (inactive)	84.8% (inactive)	89.5% (inactive)	0.28% (inactive)	89.2	89.5	-6.27% (inactive)	6.89% (inactive)
O=C(c1cccc(C(=O)N2CCN(c3ccccc3)CC2)c1)N1CCN(c2ccccc2)CC1	95.5	106% (inactive)	95.5% (inactive)	81.3% (inactive)	90.7% (inactive)	6.69% (inactive)	84	90.7	-2.47% (inactive)	-0.33% (inactive)
CCn1c(Cc2ccc(OC)cc2)nnc1SCC(=O)Nc1cccc(C(=O)OC)c1	89.5	86.5% (inactive)	89.5% (inactive)	85.8% (inactive)	103% (inactive)	7.12% (inactive)	95.7	103	-1.45% (inactive)	-2.86% (inactive)
COC(=O)c1c(NC(=O)c2ccc(S(=O)(=O)N3CCOCC3)cc2)sc2c1CCN(C)C2	96	106% (inactive)	96% (inactive)	94.8% (inactive)	90% (inactive)	-5.3% (inactive)	95.3	90	-5.26% (inactive)	-7.46% (inactive)
Nc1c(S(=O)(=O)c2cccs2)c2nc3ccccc3nc2n1CC1CCCO1 (stereo not given)	79.5	89.5% (inactive)	79.5% (inactive)	85.2% (inactive)	85.9% (inactive)	4.9% (inactive)	81	85.9	-2.21% (inactive)	-1.33% (inactive)
CCCCOc1ccc(NC(=O)Cn2c(=O)ccc3c(C)cc(C)nc32)cc1	102	104% (inactive)	102% (inactive)	94.1% (inactive)	91.2% (inactive)	11.8% (inactive)	79.5	91.2	-3.55% (inactive)	-1.45% (inactive)
Cc1csc(SCC(=O)NC(=O)NCc2ccccc2)n1	108	90.5% (inactive)	108% (inactive)	103% (inactive)	95.2% (inactive)	-0.125% (inactive)	95.3	95.2	-6.67% (inactive)	2.3% (inactive)
CCOC(=O)c1cccc(NC(=O)c2ccco2)c1	95.5	92.5% (inactive)	95.5% (inactive)	114% (inactive)	91.9% (inactive)	3.72% (inactive)	88.1	91.9	-0.77% (inactive)	-1.17% (inactive)
C=CCOc1nc(N2CCCC2)nc(N2CCCC2)n1	89	91% (inactive)	89% (inactive)	83.1% (inactive)	92.7% (inactive)	11.6% (inactive)	81.1	92.7	-3.55% (inactive)	-2% (inactive)
CCOC(=O)N1CCN(C(=O)CSc2ncnc3ccccc23)CC1	92	96% (inactive)	92% (inactive)	87.2% (inactive)	89.1% (inactive)	14.9% (inactive)	74.1	89.1	-1.33% (inactive)	0.33% (inactive)
CCOC(=O)c1ccccc1NC(=O)CSc1nc2c(c(=O)n(C)c(=O)n2C)n1C	100	92% (inactive)	100% (inactive)	101% (inactive)	92.4% (inactive)	6.47% (inactive)	85.9	92.4	-1.58% (inactive)	0.16% (inactive)
COC(=O)CSc1nc2ncc(Cl)cc2[nH]1	101	92.5% (inactive)	101% (inactive)	89.3% (inactive)	89.8% (inactive)	1.08% (inactive)	88.7	89.8	-5.06% (inactive)	1.15% (inactive)
Cc1ccc(C)c(N2CCN(S(=O)(=O)c3ccc4c(c3)OCCO4)CC2)c1	97.5	96.5% (inactive)	97.5% (inactive)	99.2% (inactive)	106% (inactive)	4.96% (inactive)	101	106	-4.81% (inactive)	-3.97% (inactive)
COc1ccc(-c2nc3c(c(=O)n(C)c(=O)n3C)n2CC2CC(c3ccccc3)=NO2)cc1OC (stereo not given)	85.5	85% (inactive)	85.5% (inactive)	63.4% (inactive)	6.03% (active)	1.44% (inactive)	4.58	6.03	-6.76% (inactive)	2.22% (inactive)

SMILES	viability [1] [%]	Her2 level [2]	viability [3]	viability [4]	viability [5]	differential viability (reversal) ([6]; H69AR cells + 2 uM doxorubicin)	viability [6, 9] [%]	viability [6, 10] [%]	inhibition [7]	inhibition [8]
COc1ccc(C(CNC(=O)c2cc(C)oc2C)N2CCOCC2)cc1 (stereo not given)	126	96.5% (inactive)	126% (inactive)	91.6% (inactive)	101% (inactive)	-9.67% (inactive)	110	101	-3.64% (inactive)	-0.32% (inactive)
Cc1cnc(SCCc2ccncc2)nc1C	97	109% (inactive)	97% (inactive)	109% (inactive)	86.6% (inactive)	9.61% (inactive)	76.9	86.6	-2.05% (inactive)	5.17% (inactive)
CC1(C)CC(CCNC(=O)c2ccco2)CC(C)(C)N1	106	92% (inactive)	106% (inactive)	84.2% (inactive)	98.8% (inactive)	2.95% (inactive)	95.8	98.8	-3.73% (inactive)	-4.76% (inactive)
Cn1c(=O)[nH]c(=O)c2[nH]c(NCCCN3CCOCC3)nc21	93.5	85.5% (inactive)	93.5% (inactive)	92.1% (inactive)	101% (inactive)	16.1% (inactive)	85	101	-2.47% (inactive)	-0.79% (inactive)
CC(C)(C)n1nnnc1CN1CCN(C2CCCC2)CC1	84	84% (inactive)	84% (inactive)	101% (inactive)	104% (inactive)	3.04% (inactive)	101	104	-7.7% (inactive)	-2.3% (inactive)
Cn1c(=O)cc(OCC(=O)N2CCN(c3cccc(C(F)(F)F)c3)CC2)c2ccccc21	89	82% (inactive)	89% (inactive)	90.7% (inactive)	75.3% (inactive)	-10% (inactive)	85.3	75.3	-6.27% (inactive)	5.57% (inactive)
CC(C)=CCCC(C)NC(=O)NC1CCCCC1 (stereo not given)	91	94% (inactive)	91% (inactive)	106% (inactive)	107% (inactive)	18% (inactive)	88.6	107	-5.33% (inactive)	2.74% (inactive)
Cc1c(C#N)sc2nc(-c3ccccc3)nc(N3CCCC3)c12	85.5	83% (inactive)	85.5% (inactive)	82.1% (inactive)	77% (inactive)	-11.2% (inactive)	88.1	77	-3.59% (inactive)	-8% (inactive)
CCSc1ccccc1C(=O)Nc1cccc(OC)c1	110	97% (inactive)	110% (inactive)	115% (inactive)	98.4% (inactive)	11.7% (inactive)	86.6	98.4	-8.49% (inactive)	-3.33% (inactive)
CCN(CC)CCCNS(=O)(=O)c1ccc(OC)cc1	114	89% (inactive)	114% (inactive)	103% (inactive)	90.3% (inactive)	-8.58% (inactive)	98.9	90.3	-5.32% (inactive)	-2.3% (inactive)
Cn1cccc1Cc1nnc(SCC(=O)Nc2ccccc2F)n1-c1ccc(F)cc1	87.5	99.5% (inactive)	87.5% (inactive)	103% (inactive)	98.2% (inactive)	-2.87% (inactive)	101	98.2	-1.28% (inactive)	-6.5% (inactive)
C/C(N)=C(/C#N)C(=O)CSc1nnc(Nc2cccc(C)c2)s1	114	79% (inactive)	114% (inactive)	77.5% (inactive)	83.8% (inactive)	7.75% (inactive)	76	83.8	-2% (inactive)	0.65% (inactive)
COCCNC(=O)C(c1ccc(C)o1)N(Cc1ccc(F)cc1)C(=O)Cn1nnc2ccccc21 (stereo not given)	89.5	95% (inactive)	89.5% (inactive)	95.7% (inactive)	97.8% (inactive)	3.14% (inactive)	94.7	97.8	6.62% (inactive)	-1.31% (inactive)
CC1CCN(C(=O)Cn2c(=O)oc3ccccc32)CC1	86.5	108% (inactive)	86.5% (inactive)	95.1% (inactive)	90.7% (inactive)	6.24% (inactive)	84.5	90.7	0.53% (inactive)	-6.55% (inactive)
CSc1nnc2c3ccccc3n(CCc3ccccc3)c2n1	90	100% (inactive)	90% (inactive)	68.6% (inactive)	89.4% (inactive)	3.33% (inactive)	86.1	89.4	-1.35% (inactive)	46.2% (active)
CCN(CCCNC(=O)C1CCCN(S(=O)(=O)c2cnc[nH]2)C1)c1ccccc1 (stereo not given)	94	93% (inactive)	94% (inactive)	104% (inactive)	94.8% (inactive)	6.6% (inactive)	88.2	94.8	-1.87% (inactive)	-1.64% (inactive)
